From PMC3578163 (Chemical research in toxicology, 2013)

How the values were obtained:
hpol ι^26–446 = target: T1, hpol ι^26–446 (Homo sapiens, UniProt Q9UNA4); assay: steady-state single-nucleotide; format: biochemical; details: for kcat: dCTP insertion
T1 sequence (Q9UNA4 26-446): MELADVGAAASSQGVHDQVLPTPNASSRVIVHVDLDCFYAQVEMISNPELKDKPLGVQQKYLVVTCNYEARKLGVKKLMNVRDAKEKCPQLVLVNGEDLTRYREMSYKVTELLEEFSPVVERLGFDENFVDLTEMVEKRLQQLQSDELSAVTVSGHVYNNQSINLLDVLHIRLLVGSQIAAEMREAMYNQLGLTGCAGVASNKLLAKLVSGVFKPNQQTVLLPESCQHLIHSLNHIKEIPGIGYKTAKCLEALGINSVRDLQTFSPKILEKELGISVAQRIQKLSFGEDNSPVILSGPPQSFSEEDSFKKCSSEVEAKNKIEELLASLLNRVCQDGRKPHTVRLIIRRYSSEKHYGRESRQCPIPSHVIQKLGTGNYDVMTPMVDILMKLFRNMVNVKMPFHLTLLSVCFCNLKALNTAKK
In short: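 Single dCTP insertion on a FAM-labelled primer-template: 5 nM enzyme, 100 nM DNA. Started with dCTP (10 concentrations, 1–1500 μM) plus 2 mM Mg²⁺. MK886 at 20 nM, 50 nM, 1 μM or 10 μM, or DMSO. Time points quenched with 95% formamide/20 mM EDTA; products resolved on 16% acrylamide/7 M urea gels. Velocities fitted to Michaelis–Menten; kcat and KM taken after enzyme correction.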

hpol η^1–437 = target: T2, hpol η^1–437 (Homo sapiens, UniProt Q9Y253); assay: polymerase-catalyzed primer extension; format: biochemical; details: read-out: IC50 for inhibition of DNA polymerase activity; all four dNTPs 0.25 mM, MgCl2 5 mM; 20 nM enzyme, 200 nM DNA, 37 °C
T2 sequence (Q9Y253 1-437): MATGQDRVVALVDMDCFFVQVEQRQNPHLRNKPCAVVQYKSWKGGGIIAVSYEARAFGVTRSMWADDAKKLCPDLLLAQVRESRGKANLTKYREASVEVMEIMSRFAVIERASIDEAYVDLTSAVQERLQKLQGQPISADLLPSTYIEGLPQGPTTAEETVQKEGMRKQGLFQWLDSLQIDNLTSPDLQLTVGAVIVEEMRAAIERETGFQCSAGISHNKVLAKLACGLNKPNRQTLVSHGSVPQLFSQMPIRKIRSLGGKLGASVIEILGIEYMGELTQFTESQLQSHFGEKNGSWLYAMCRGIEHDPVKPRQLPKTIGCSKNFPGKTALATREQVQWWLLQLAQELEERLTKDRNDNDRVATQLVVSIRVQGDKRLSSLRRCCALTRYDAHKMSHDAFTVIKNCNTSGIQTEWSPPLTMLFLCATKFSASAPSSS

CC(C)c1ccc2c(c1)c(SC(C)(C)C)c(CC(C)(C)C(=O)O)n2Cc1ccc(Cl)cc1 [MK886, 3-[1-(4-chlorobenzyl)-3-t-butyl-thio-5-isoproylindol-2-yl]-2,2-dimethylpropanoic acid]
kcat (hpol ι^26–446; 0.02 μM MK886): 0.0233 ± 0.0017 s⁻¹
Fold decrease in kcat/KM,dNTP (hpol ι^26–446; 0.02 μM MK886 vs no inhibitor): 1.5
kcat (hpol ι^26–446; 0.05 μM MK886): 0.02 ± 0.0017 s⁻¹
Fold decrease in kcat/KM,dNTP (hpol ι^26–446; 0.05 μM MK886 vs no inhibitor): 2.1
kcat (hpol ι^26–446; 1 μM MK886): 0.0267 ± 0.0017 s⁻¹
Fold decrease in kcat/KM,dNTP (hpol ι^26–446; 1 μM MK886 vs no inhibitor): 2.1
kcat (hpol ι^26–446; 10 μM MK886): 0.025 ± 0.0017 s⁻¹
Fold decrease in kcat/KM,dNTP (hpol ι^26–446; 10 μM MK886 vs no inhibitor): 2.8
mechanism of inhibition of DNA polymerase activity (hpol ι^26–446; single-nucleotide insertion, kcat and Km,dNTP both altered): mixed-model of inhibition
IC50 (hpol η^1–437): 45.8 ± 8.4 µM
